# Laboratory results published in ChEMBL document CHEMBL1146092, “Practical synthesis and evaluation of the biological activities of 1alpha,25-dihydroxyvitamin D3 antagonists, 1alpha,25-dihydroxyvitamin D3-26,23-lactams. Designed on the basis of the helix 12-folding inhibition hypothesis” (J Med Chem, 2006).
# Legend:
# [1] = target: T1, Vitamin D3 receptor (Gallus gallus) (UniProt O42392); assay: Binding affinity to chick intestinal VDR relative to 1,25-D3
# T1 sequence (whole entry): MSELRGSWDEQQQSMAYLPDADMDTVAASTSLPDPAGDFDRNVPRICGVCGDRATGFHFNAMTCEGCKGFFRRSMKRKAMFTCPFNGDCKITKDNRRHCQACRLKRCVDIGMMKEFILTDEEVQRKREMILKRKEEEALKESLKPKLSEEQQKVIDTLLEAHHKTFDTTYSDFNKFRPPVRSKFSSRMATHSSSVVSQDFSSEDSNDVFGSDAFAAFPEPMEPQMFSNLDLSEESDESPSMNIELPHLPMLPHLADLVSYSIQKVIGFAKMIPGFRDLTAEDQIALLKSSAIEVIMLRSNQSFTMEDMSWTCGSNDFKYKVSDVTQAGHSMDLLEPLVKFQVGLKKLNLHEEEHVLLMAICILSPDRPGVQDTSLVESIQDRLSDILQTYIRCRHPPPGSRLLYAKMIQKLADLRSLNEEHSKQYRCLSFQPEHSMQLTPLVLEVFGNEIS
# Method in brief: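 Competitive binding: receptor solution was incubated with [26,27-methyl-³H]-1,25-D3 (15 000 dpm, 180 Ci/mmol) and graded test compound in ethanol for 60 min at 25 °C. It was then cooled to 4 °C and precipitated with 40% PEG 6000, and the pellet was spun at 2260g for 60 min at 4 °C. Pellet radioactivity was counted by liquid scintillation. Affinity is expressed relative to 1,25-D3 = 100.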
# [2] = target: T2, Vitamin D3 receptor (Homo sapiens, UniProt P11473); assay: Antagonist activity assessed by differentiation of 1,25-D3-induced HL60 cells; assay type: functional, cell-based; details: hl-60
# T2 sequence (P11473 whole entry): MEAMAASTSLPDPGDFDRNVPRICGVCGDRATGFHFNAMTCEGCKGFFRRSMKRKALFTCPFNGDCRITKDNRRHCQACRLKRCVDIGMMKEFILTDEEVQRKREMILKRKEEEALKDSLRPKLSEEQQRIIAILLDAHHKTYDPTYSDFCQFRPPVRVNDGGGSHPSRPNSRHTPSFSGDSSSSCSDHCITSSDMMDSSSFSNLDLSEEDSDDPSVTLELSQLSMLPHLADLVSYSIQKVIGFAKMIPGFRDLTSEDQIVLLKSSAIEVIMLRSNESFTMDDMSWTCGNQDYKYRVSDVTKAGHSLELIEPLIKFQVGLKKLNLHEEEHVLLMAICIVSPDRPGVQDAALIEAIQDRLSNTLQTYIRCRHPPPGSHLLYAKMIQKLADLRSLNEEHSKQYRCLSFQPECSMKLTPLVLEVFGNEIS
# Method in brief: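 HL-60 cells in RPMI-1640 with 10% heat-inactivated FBS, seeded at 3 × 10³ cells/mL. Cells were given graded test compound in ethanol plus 1,25-D3 as the inducer, then cultured 96 h at 37 °C in 5% CO2 with no medium change. NBT (0.1%) and TPA (100 ng/mL) were added at final concentrations for 25 min at 37 °C. NBT-positive cells were counted on cytospin smears, and IC50 was taken.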
# [3] = target: T3, Vitamin D3 receptor (Homo sapiens) (UniProt P11473); assay: Inhibition of human VDR mediated transactivation of luciferase in COS7 cells; assay type: functional, cell-based; details: COS-7
# T3 sequence (whole entry): T2 sequence (P11473 whole entry)
# [4] = target: T4, Vitamin D3 receptor (Rattus norvegicus) (UniProt P13053); assay: Inhibition of rat VDR mediated transactivation of luciferase in COS7 cells; assay type: functional, cell-based; details: COS-7
# T4 sequence (whole entry): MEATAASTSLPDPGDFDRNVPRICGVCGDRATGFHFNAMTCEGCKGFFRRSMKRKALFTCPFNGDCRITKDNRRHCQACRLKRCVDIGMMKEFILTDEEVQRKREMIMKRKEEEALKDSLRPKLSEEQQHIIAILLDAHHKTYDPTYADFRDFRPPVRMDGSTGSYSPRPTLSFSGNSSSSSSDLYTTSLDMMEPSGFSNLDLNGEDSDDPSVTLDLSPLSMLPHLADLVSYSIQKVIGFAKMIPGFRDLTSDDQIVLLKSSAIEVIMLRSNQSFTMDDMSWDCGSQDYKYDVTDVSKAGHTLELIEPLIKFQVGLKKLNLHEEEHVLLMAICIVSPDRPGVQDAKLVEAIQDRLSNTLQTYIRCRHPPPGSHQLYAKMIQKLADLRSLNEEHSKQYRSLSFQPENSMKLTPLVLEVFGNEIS
Activity [1] [%],IC50 [2],Activity [3],Activity [4],SMILES
0.11,Not Active,–,–,C=C1/C(=C\C=C2/CCC[C@@]3(C)C2CC[C@@H]3[C@H](C)C[C@@H]2C[C@](C)(O)C(=O)N2C(C)C)C[C@@H](O)C[C@@H]1O (stereo partly drawn)
2.2,–,–,–,C=C1/C(=C\C=C2/CCC[C@@]3(C)C2CC[C@@H]3[C@H](C)C[C@H]2C[C@](C)(O)C(=O)N2Cc2ccc(OC)cc2)C[C@@H](O)C[C@@H]1O (stereo partly drawn)
0.25,Not Active,–,–,C=C1/C(=C\C=C2/CCC[C@@]3(C)C2CC[C@@H]3[C@H](C)C[C@@H]2C[C@@](C)(O)C(=O)N2Cc2ccccc2)C[C@@H](O)C[C@@H]1O (stereo partly drawn)
0.14,Not Active,–,–,C=C1/C(=C\C=C2/CCC[C@@]3(C)C2CC[C@@H]3[C@H](C)C[C@@H]2C[C@@](C)(O)C(=O)N2C(C)C)C[C@@H](O)C[C@@H]1O (stereo partly drawn)
0.25,Not Active,–,–,C=C1/C(=C\C=C2/CCC[C@@]3(C)C2CC[C@@H]3[C@H](C)C[C@@H]2C[C@](C)(O)C(=O)N2Cc2ccccc2)C[C@@H](O)C[C@@H]1O (stereo partly drawn)
0.3,Not Active,–,–,C=C1/C(=C\C=C2/CCC[C@@]3(C)C2CC[C@@H]3[C@H](C)C[C@@H]2C[C@@](C)(O)C(=O)N2Cc2ccc(OC)cc2)C[C@@H](O)C[C@@H]1O (stereo partly drawn)
0.18,Not Active,–,–,C=C1/C(=C\C=C2/CCC[C@@]3(C)C2CC[C@@H]3[C@H](C)C[C@H]2C[C@@](C)(O)C(=O)N2Cc2ccccc2)C[C@@H](O)C[C@@H]1O (stereo partly drawn)
2.74,–,Dose-dependent effect,Dose-dependent effect,C=C1/C(=C\C=C2/CCC[C@@]3(C)C2CC[C@@H]3[C@H](C)C[C@H]2C[C@](C)(O)C(=O)N2Cc2ccccc2)C[C@@H](O)C[C@@H]1O (stereo partly drawn)
1.52,–,–,–,C=C1/C(=C\C=C2/CCC[C@@]3(C)C2CC[C@@H]3[C@H](C)C[C@H]2C[C@](C)(O)C(=O)N2C(C)C)C[C@@H](O)C[C@@H]1O (stereo partly drawn)
0.14,Not Active,–,–,C=C1/C(=C\C=C2/CCC[C@@]3(C)C2CC[C@@H]3[C@H](C)C[C@H]2C[C@@](C)(O)C(=O)N2C(C)C)C[C@@H](O)C[C@@H]1O (stereo partly drawn)
0.1,Not Active,–,–,C=C1/C(=C\C=C2/CCC[C@@]3(C)C2CC[C@@H]3[C@H](C)C[C@@H]2C[C@](C)(O)C(=O)N2Cc2ccc(OC)cc2)C[C@@H](O)C[C@@H]1O (stereo partly drawn)
0.09,Not Active,–,–,C=C1/C(=C\C=C2/CCC[C@@]3(C)C2CC[C@@H]3[C@H](C)C[C@H]2C[C@@](C)(O)C(=O)N2Cc2ccc(OC)cc2)C[C@@H](O)C[C@@H]1O (stereo partly drawn)

# Continued, compound first:
SMILES,Activity [1] [%],IC50 [2],Activity [3],Activity [4]
C=C1/C(=C\C=C2/CCC[C@@]3(C)C2CC[C@@H]3[C@H](C)C[C@H]2C[C@](C)(O)C(=O)N2CCCCc2ccccc2)C[C@@H](O)C[C@@H]1O (stereo partly drawn),5.24,–,–,–
C=C1/C(=C\C=C2/CCC[C@@]3(C)C2CC[C@@H]3[C@H](C)C[C@@H]2C[C@](C)(O)C(=O)N2CCCCc2ccccc2)C[C@@H](O)C[C@@H]1O (stereo partly drawn),0.1,Not Active,–,–
C=C1/C(=C\C=C2/CCC[C@@]3(C)C2CC[C@@H]3[C@H](C)C[C@H]2C[C@@](C)(O)C(=O)N2CCc2ccccc2)C[C@@H](O)C[C@@H]1O (stereo partly drawn),0.34,–,–,–
C=C1/C(=C\C=C2/CCC[C@@]3(C)C2CC[C@@H]3[C@H](C)C[C@@H]2C[C@@](C)(O)C(=O)N2CCCc2ccccc2)C[C@@H](O)C[C@@H]1O (stereo partly drawn),0.19,Not Active,–,–
C=C1/C(=C\C=C2/CCC[C@@]3(C)C2CC[C@@H]3[C@H](C)C[C@H]2C[C@](C)(O)C(=O)N2CCc2ccccc2)C[C@@H](O)C[C@@H]1O (stereo partly drawn),8,–,–,–
C=C1/C(=C\C=C2/CCC[C@@]3(C)C2CC[C@@H]3[C@H](C)C[C@@H]2C[C@@](C)(O)C(=O)N2CCCCc2ccccc2)C[C@@H](O)C[C@@H]1O (stereo partly drawn),0.3,Not Active,–,–
C=C1/C(=C\C=C2/CCC[C@@]3(C)C2CC[C@@H]3[C@H](C)C[C@@H]2C[C@@](C)(O)C(=O)N2CCc2ccccc2)C[C@@H](O)C[C@@H]1O (stereo partly drawn),0.51,Not Active,–,–
C=C1/C(=C\C=C2/CCC[C@@]3(C)C2CC[C@@H]3[C@H](C)C[C@H]2C[C@@](C)(O)C(=O)N2CCCc2ccccc2)C[C@@H](O)C[C@@H]1O (stereo partly drawn),0.09,Not Active,–,–
C=C1/C(=C\C=C2/CCC[C@@]3(C)C2CC[C@@H]3[C@H](C)C[C@@H]2C[C@](C)(O)C(=O)N2CCCc2ccccc2)C[C@@H](O)C[C@@H]1O (stereo partly drawn),0.03,Not Active,–,–
C=C1/C(=C\C=C2/CCC[C@@]3(C)C2CC[C@@H]3[C@H](C)C[C@H]2C[C@](C)(O)C(=O)N2CCCc2ccccc2)C[C@@H](O)C[C@@H]1O (stereo partly drawn),0.68,–,–,–
C=C1/C(=C\C=C2/CCC[C@@]3(C)C2CC[C@@H]3[C@H](C)C[C@H]2C[C@@](C)(O)C(=O)N2CCCCc2ccccc2)C[C@@H](O)C[C@@H]1O (stereo partly drawn),0.09,Not Active,–,–
C=C1/C(=C\C=C2/CCC[C@@]3(C)C2CC[C@@H]3[C@H](C)C[C@@H]2C[C@](C)(O)C(=O)N2CCc2ccccc2)C[C@@H](O)C[C@@H]1O (stereo partly drawn),0.19,Not Active,–,–
